Experimental data taken from article PMC6591795 (ChemistryOpen, 2019).
Like-named read-outs stand apart in the source and are kept apart here.

Assays:
GTB [1] = molecular target: T1, GTB (Homo sapiens, UniProt P16442, G235S/G268A/L266M/R176G); assay: methyl TROSY CSP titration, TITAN lineshape analysis; assay type: binding; conditions: for Kd: K D
T1 sequence (P16442 64-354 R176G/G235S/L266M/G268A limits assumed): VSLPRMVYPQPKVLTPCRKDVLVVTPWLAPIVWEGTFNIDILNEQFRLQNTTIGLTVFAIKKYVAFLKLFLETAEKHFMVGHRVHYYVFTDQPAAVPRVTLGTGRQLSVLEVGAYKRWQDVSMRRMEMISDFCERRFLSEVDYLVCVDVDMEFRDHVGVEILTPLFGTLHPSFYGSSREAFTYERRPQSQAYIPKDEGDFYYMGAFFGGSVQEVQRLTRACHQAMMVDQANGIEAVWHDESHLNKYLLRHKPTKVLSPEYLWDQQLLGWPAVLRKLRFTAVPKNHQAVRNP
Outline: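 Enzyme expressed in D₂O-based M9 minimal medium with ¹³C-methyl precursors, IPTG-induced, and purified by cation-exchange and UDP-affinity chromatography. Ligand titrated at constant protein concentration, with a 2D [¹³C,¹H] HMQC at each point. Kd and koff from a global multi-peak TITAN two-state fit; apo parameters fixed from the ligand-free spectrum; 200-run bootstrap residual resampling.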

GTB [2] = molecular target: T1, GTB; conditions: read-out: KD from ITC; UDP binding to GTB:H-Dis; cited from earlier work
[3] = GTB in presence of saturating B-Tris
[4] = GTB in presence of saturating H-Dis
[5] = GTB in presence of saturating H-Tris I
[6] = GTB in presence of saturating H-Tris II
[7] = GTB in presence of saturating H-Tris III
[8] = GTB in presence of saturating H-Tris IV
[9] = GTB in presence of saturating H-Tris V
[10] = GTB in presence of saturating H-Tris VI
[11] = apo GTB, donor-type ligands, Mg2+, 298 K

- koff (GTB [1]; [3]): 18 ± 1 s⁻¹
- kon (GTB [1]; [3]): 28000 M⁻¹ s⁻¹
- koff (GTB [1]; [4]): 2.6 ± 0.3 s⁻¹
- kon (GTB [1]; [4]): 25000 M⁻¹ s⁻¹
- off-rate constant koff (GTB [1]; GTB in presence of saturating H-Dis, from titration analysis (Table 3)): 2.6 Hz
- koff (GTB [1]; [5]): 2.2 ± 0.2 s⁻¹
- kon (GTB [1]; [5]): 58000 M⁻¹ s⁻¹
- koff (GTB [1]; [6]): 1.7 ± 0.3 s⁻¹
- kon (GTB [1]; [6]): 280000 M⁻¹ s⁻¹
- koff (GTB [1]; [7]): 3.6 ± 0.5 s⁻¹
- kon (GTB [1]; [7]): 120000 M⁻¹ s⁻¹
- koff (GTB [1]; [8]): 12 ± 1 s⁻¹
- kon (GTB [1]; [8]): 190000 M⁻¹ s⁻¹
- koff (GTB [1]; [9]): 3.4 ± 0.3 s⁻¹
- kon (GTB [1]; [9]): 120000 M⁻¹ s⁻¹
- koff (GTB [1]; [10]): 2.2 ± 0.2 s⁻¹
- kon (GTB [1]; [10]): 69000 M⁻¹ s⁻¹
- kon multiplied by the UDP concentration (comparable to kAB) (GTB [1]; GTB saturated with H-Dis, kon=2.5×10^4 M^−1s^−1 times 250 μM UDP): ca. 6.3 Hz
- Kd (GTB [1]; [3]): 660 ± 10 µM
- Kd (GTB [1]; [4]): 103 ± 2 µM
- Kd (GTB [1]; [5]): 38 ± 1 µM
- Kd (GTB [1]; [6]): 6 ± 1 µM
- Kd (GTB [1]; [7]): 29 ± 1 µM
- Kd (GTB [1]; [8]): 65 ± 2 µM
- Kd (GTB [1]; [9]): 31 ± 1 µM
- Kd (GTB [1]; [10]): 32 ± 1 µM
- Kd (GTB [1]; [11]): 161 ± 3 µM
- koff (GTB [1]; [11]): 243 ± 7 s⁻¹
- kon (GTB [1]; [11]): 1.5e+06 M⁻¹ s⁻¹
SMILES: O=c1ccn([C@@H]2O[C@H](COP(=O)(O)OP(=O)(O)O)[C@@H](O)[C@H]2O)c(=O)[nH]1 [UDP, uridine diphosphate]
- Kd (GTB [2]): 27 µM
